Laboratory results taken from ChEMBL document CHEMBL1177671, “Synthesis and cytotoxic activity of a new potential DNA bisintercalator: 1,4-Bis{3-[N-(4-chlorobenzo[g]phthalazin-1-yl)aminopropyl]}piperazine” (Bioorg Med Chem, 2010).

Assays:
NCI-H460 = test: Cytotoxicity against human NCI-H460 cells after 72 hrs by XTT assay; format: functional, cell-based; conditions: NCI-H460, 72 h
Summary of the method: (§1)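 Cells grown in DMEM with 10% heat-inactivated FBS, 2 mM L-glutamine, penicillin/streptomycin at 37 °C, 5% CO2, and tested Mycoplasma-negative. 1.5 × 10³ cells per well were exposed to compound over 10^-4 to 10^-9 M for 72 h at 37 °C, then read by XTT proliferation assay. Done in triplicate; IC50 is the concentration giving 50% proliferation inhibition versus untreated controls.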

MCF7 = test: Cytotoxicity against human MCF7 cells after 72 hrs by XTT assay; format: functional, cell-based; conditions: MCF7, 72 h; summary of the method: as §1
HT-29 = test: Cytotoxicity against human HT-29 cells after 72 hrs by XTT assay; format: functional, cell-based; conditions: HT-29, 72 h; summary of the method: as §1
SF-268 = test: Cytotoxicity against human SF268 cells after 72 hrs by XTT assay; format: functional, cell-based; conditions: SF-268, 72 h; summary of the method: as §1
Calf thymus DNA = test: Binding affinity to calf thymus DNA assessed as change in melting temperature; format: nucleic-acid assay; conditions: Bos taurus
Summary of the method: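 ct-DNA sonicated, filtered (0.45 µm) and held in sodium cacodylate buffer, I = 0.05 mol dm^-3, pH 7.0, at 7.5 × 10^-6 M base pairs. Melting was followed by absorbance at 260 nm versus temperature with increasing ligand, ligand absorbance subtracted and normalised. Tm is the transition midpoint (first-derivative maximum or tangent method). ΔTm = Tm(complex) − Tm(free DNA), averaged over ≥3 runs, error 0.5 °C.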

SMILES | IC50 (NCI-H460) [nM] | IC50 (MCF7) [nM] | IC50 (HT-29) [nM] | IC50 (SF-268) [nM] | Tm (Calf thymus DNA) [°C]
CCCCCNc1nnc(NCCCCC)c2cc3ccccc3cc12 | 2370 | 2570 | 2700 | 2700 | 
c1ccc(CCNc2nnc(NCCc3ccccc3)c3cc4ccccc4cc23)cc1 | 1830 | 2570 | 2950 | 2630 | 
CCCCNc1nnc(NCCCC)c2cc3ccccc3cc12 | 2030 | 2470 | 2350 | 2630 | 
Clc1nnc(NCCCN2CCN(CCCNc3nnc(Cl)c4cc5ccccc5cc34)CC2)c2cc3ccccc3cc12 | 742 | 863 | 497 | 665 | 
CCCCNc1nnc(Cl)c2cc3ccccc3cc12 | 85500 | > 100000 | > 100000 | 88000 | 
NCCCN1CCN(CCCNc2nnc(Cl)c3cc4ccccc4cc23)CC1 | 8800 | 9200 | 10500 | 12600 | 
COc1cccc2c1C(=O)c1c(O)c3c(c(O)c1C2=O)C[C@@](O)(C(=O)CO)C[C@@H]3O[C@H]1C[C@H](N)[C@H](O)[C@H](C)O1 [DOXORUBICIN] | 264 | 324 | 280 | 220 | 20.6
